Results taken from ChEMBL document CHEMBL1641515, “Inhibition of secreted phospholipases A₂ by 2-oxoamides based on α-amino acids: Synthesis, in vitro evaluation and molecular docking calculations” (Bioorg Med Chem, 2011).

Assays:
[1] = target: T1, Phospholipase A2, membrane associated (Homo sapiens) (UniProt P14555); assay: Inhibition of human group 2A sPLA2 at […] by fluorescence assay
T1 sequence (whole entry): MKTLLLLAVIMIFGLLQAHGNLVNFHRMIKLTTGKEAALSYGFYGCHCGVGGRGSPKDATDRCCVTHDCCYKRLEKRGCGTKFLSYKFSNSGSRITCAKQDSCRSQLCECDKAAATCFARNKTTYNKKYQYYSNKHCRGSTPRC

[2] = target: T2, Phospholipase A2 group V (Homo sapiens) (UniProt P39877); assay: Inhibition of human group 5 sPLA2 at […] by fluorescence assay
T2 sequence (whole entry): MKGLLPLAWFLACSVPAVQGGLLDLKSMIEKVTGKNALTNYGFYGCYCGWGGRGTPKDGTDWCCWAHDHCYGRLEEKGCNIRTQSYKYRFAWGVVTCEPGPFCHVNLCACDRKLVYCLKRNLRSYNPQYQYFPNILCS

[3] = target: T3, Group 10 secretory phospholipase A2 (Homo sapiens) (UniProt O15496); assay: Inhibition of human group 10 sPLA2 at […] by fluorescence assay
T3 sequence (whole entry): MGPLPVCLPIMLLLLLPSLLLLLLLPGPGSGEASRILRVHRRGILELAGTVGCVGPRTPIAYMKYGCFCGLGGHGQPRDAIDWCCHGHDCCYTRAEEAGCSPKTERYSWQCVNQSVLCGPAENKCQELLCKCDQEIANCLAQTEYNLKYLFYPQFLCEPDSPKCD

[4] = target: T4, Phospholipase A2, membrane associated (Homo sapiens, UniProt P14555); assay: Inhibition of human group 2A sPLA2 by fluorescence assay
T4 sequence (P14555 whole entry): T1 sequence (whole entry)
Method in brief: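 Continuous fluorimetric assay with recombinant human GIIA sPLA2 (6 ng/well) on pyrPG vesicles, pH 8.0 Tris buffer with Ca2+, KCl and BSA. Readout at ex 342/em 395 nm, initial slopes. […] Nonlinear variable-slope sigmoidal fit gives IC50; mean of duplicate or triplicate analyses with SD.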

Phospholipase A2 group V [5] = target: T5, Phospholipase A2 group V (Homo sapiens, UniProt P39877); assay: Inhibition of human group 5 sPLA2 by fluorescence assay
T5 sequence (P39877 whole entry): T2 sequence (whole entry)
Method in brief: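 Recombinant human GV sPLA2 (12.5 ng/well) with pyrPG vesicle substrate in Tris-HCl pH 8.0, KCl, CaCl2 and BSA. Monitored by fluorescence (342/395 nm), using initial slopes. […] IC50 by variable-slope sigmoidal regression on log concentration; duplicate or triplicate runs, mean with SD.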

[6] = target: T6, Group 10 secretory phospholipase A2 (Homo sapiens, UniProt O15496); assay: Inhibition of human group 10 sPLA2 by fluorescence assay
T6 sequence (O15496 whole entry): T3 sequence (whole entry)

[7] = target: T7, Phospholipase A2, membrane associated (Mus musculus, UniProt P31482); assay: Inhibition of mouse group 2A sPLA2 by fluorescence assay
T7 sequence (P31482 whole entry): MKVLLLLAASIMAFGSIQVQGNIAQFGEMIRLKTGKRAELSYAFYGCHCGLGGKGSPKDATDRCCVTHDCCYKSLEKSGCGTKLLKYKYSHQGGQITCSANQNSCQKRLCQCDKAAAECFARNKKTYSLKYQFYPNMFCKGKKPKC

Phospholipase A2 group V [8] = target: T8, Phospholipase A2 group V (Mus musculus, UniProt P97391); assay: Inhibition of mouse group 5 sPLA2 by fluorescence assay
T8 sequence (P97391 whole entry): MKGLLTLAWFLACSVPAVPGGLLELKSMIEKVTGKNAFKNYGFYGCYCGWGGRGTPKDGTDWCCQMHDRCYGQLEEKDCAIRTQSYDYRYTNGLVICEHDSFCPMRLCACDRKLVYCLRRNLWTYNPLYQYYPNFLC

[9] = target: T9, Group 10 secretory phospholipase A2 (Mus musculus) (UniProt Q9QXX3); assay: Inhibition of mouse group 10 sPLA2 by fluorescence assay; conditions: concentration not given here
T9 sequence (whole entry): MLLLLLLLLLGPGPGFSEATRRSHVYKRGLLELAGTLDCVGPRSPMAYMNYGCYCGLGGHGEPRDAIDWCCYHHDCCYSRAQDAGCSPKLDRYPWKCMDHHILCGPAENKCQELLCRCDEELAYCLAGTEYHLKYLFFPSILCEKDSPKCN
Method in brief: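 Mouse GX sPLA2, recombinant, 10.7 ng per well, in 50 mM Tris-HCl pH 8.0 with 50 mM KCl, 1 mM CaCl2 and BSA. Started with pyrPG vesicles and read at ex 342/em 395 nm. Percent inhibition from initial fluorescence slopes at five concentrations. IC50 from a variable-slope sigmoidal dose-response fit.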

| inhibition [1] | inhibition [2] | inhibition [3] | IC50 [4] | IC50 (Phospholipase A2 group V [5]) | IC50 [6] | IC50 [7] | IC50 (Phospholipase A2 group V [8]) | inhibition [9] | SMILES |
| --- | --- | --- | --- | --- | --- | --- | --- | --- | --- |
| 3% | 9% | 22% |  |  |  |  |  |  | CCCCCCCCCCCCCCC(=O)C(=O)NCC(=O)OC |
|  | 47% | 18% | 5.6 µM |  |  |  |  |  | CCCCCCCCCCCCCCC(=O)C(=O)NCCC(=O)O |
|  |  |  | > 1.66 µM | > 1.66 µM | > 1.66 µM |  |  |  | CCCCCCCCCCCCCCC(=O)C(=O)N[C@@H](Cc1ccccc1)C(=O)O |
|  |  |  | 1.75 µM | 1.5 µM | > 1.66 µM |  |  |  | CCCCCCCCCCCCCCC(=O)C(=O)N[C@H](CC(C)C)C(=O)O |
|  |  |  | > 1.66 µM | > 1.66 µM |  |  |  |  | CCCCCCCCCCCCCCCC(=O)N[C@@H](CC(C)C)C(=O)O |
|  | 43% | 23% | 4.2 µM |  |  |  |  |  | CCCCCCCCCCCCCCC(=O)C(=O)NCC(=O)O |
|  |  | 50% | 0.3 µM | 0.44 µM |  | 0.18 µM | 2.6 µM | 58% | CCCCCCCCCCCCCCC(=O)C(=O)N[C@@H](CC(C)C)C(=O)O |
|  | 49% | 7% | 11.7 µM |  |  |  |  |  | CCCCCCCCCCCCCCC(=O)C(=O)NCCCCC(=O)O |
